Our source for the ED50 and LD50 values is ChEMBL document CHEMBL1121825, “A potent, new, sedative--hypnotic agent: 5,7-dihydro-5,5,7,7-tetramethyl-3-(3-nitrophenyl)furo[3,4-e]-as-triazine 4-oxide” (J Med Chem, 1981).

A value given as a limit tells only on which side of the number the result lay.

Data set [1] deals with Mus musculus. Kind of data set: Ability to reinduce anesthesia in mice as a measure of in vivo sedative-hypnotic activity. The class given is functional. A digest of the protocol:
(§1)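 Male Royal Hart mice (20–25 g) were anesthetized with hexobarbital 70.0 mg/kg iv. While they were regaining the righting reflex, compound was given ip. Reinduction was scored as loss of righting reflex for 10 min. ED50 (mg/kg) is the dose reinducing anesthesia in 50% of mice, estimated by probit analysis (Miller–Tainter).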

The test system of data set [2] is Mus musculus. As to the kind of experiment: Tested for ability to reinduce anesthesia in mice when administered intraperitoneally as a measure of in vivo sedative-hypnotic activity; D represents Toxic. It counts as functional, organism-based. A digest of the protocol: as §1
For data set [3], the system named is Mus musculus. As to the kind of experiment: Compound was tested for mortality in mice when administered intraperitoneally. It counts as functional. The conditions noted are these: ip. A digest of the protocol: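 Male Royal Hart mice (20–25 g), groups of five, dosed ip 1 h before SaH 41-178 (50.0 mg/kg ip) to evoke seizures. ED50 is the dose preventing death in 50% of animals, estimated by probit analysis. At least 20 animals per drug.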

For data set [4], the system named is Mus musculus. As to the kind of experiment: Compound was tested for mortality in mice when administered perorally. The class given is functional. The conditions noted are these: po. In outline: (§2)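 Groups of five male Royal Hart mice (20–25 g) received test drug ip or orally 1 h before seizure induction with SaH 41-178 (50.0 mg/kg ip). ED50 is the dose preventing tonic convulsions or death in 50% of animals, by probit analysis.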

In data set [5] the test system is Mus musculus. As to the kind of experiment: Ataxia effect in mice was tested when the compound was administered perorally. It counts as functional. The conditions noted are these: po. In outline: (§3)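 Male Royal Hart mice (20–25 g) were dosed orally and scored in a modified Irwin behavioural observation screen. ED50 values (mg/kg) were estimated by probit analysis after Miller and Tainter, with at least 20 animals per drug. Values were reported as ED50 ± SE, or as the evaluation at the highest nontoxic dose used.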

The test system of data set [6] is Mus musculus. As to the kind of experiment: Ataxia effect in mice was tested when the compound was administered intraperitoneally. The class given is functional. The conditions noted are these: ip. A digest of the protocol:
(§4)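 Modified Irwin observational screen in male Royal Hart mice (20–25 g). ED50 (mg/kg) by probit analysis; at least 20 animals per drug.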

Data set [7] has as its system Mus musculus. Kind of data set: Compound was tested for reinduction of anesthesia in mice when administered intraperitoneally. It counts as functional. The conditions noted are these: ip. A digest of the protocol: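 Male Royal Hart mice (20–25 g) anaesthetised with hexobarbital (70.0 mg/kg iv) were given drug ip as they regained the righting reflex (modified Winter method). ED50 is the dose producing loss of righting reflex for 10 min in 50% of mice, by probit analysis.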

The subject of data set [8] is Mus musculus. Kind of data set: Compound was tested for rotarod motor coordination in mice when administered intraperitoneally. The class given is functional. The conditions noted are these: ip. A digest of the protocol: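 Male Royal Hart mice (20–25 g), groups of five, were trained to ride a corrugated-paper-covered rod turning at 15 rpm for 60–90 s. They were retested 30 and 60 min after ip drug or saline. Percent change in rotarod time was taken against controls. ED50 is the dose cutting rotarod time by 50%, estimated by probit analysis. At least 20 animals per drug.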
(In general: In the rotarod test animals must keep their balance on a rotating rod.)

The subject of data set [9] is Mus musculus. As to the kind of experiment: Compound was tested for rotarod motor coordination in mice when administered perorally. The class given is functional. The conditions noted are these: po. A digest of the protocol:
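Modified Dunham–Miya rotarod test. Groups of five male Royal Hart mice (20–25 g) were trained on a 15 rpm corrugated rod for 60–90 s, then retested 30 and 60 min after drug or saline (ip or oral). Percent change in riding time versus controls; ED50 is the dose giving a 50% decrease, by probit analysis.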

For data set [10], the system named is Mus musculus. As to the kind of experiment: Docility effect in mice was tested when the compound was administered ip. The class given is functional. A digest of the protocol:
as §4

The test system of data set [11] is Mus musculus. As to the kind of experiment: Docility effect in mice was tested when the compound was administered perorally. The class given is functional. The conditions noted are these: po. In outline: (§5)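 Oral dosing of male Royal Hart mice (20–25 g), scored by a modified Irwin behavioural screen. ED50 (mg/kg) estimated by probit analysis; at least 20 animals per drug.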

In data set [12] the test system is Mus musculus. Kind of data set: Compound was tested for tonic convulsions when administered intraperitoneally. It counts as functional. The conditions noted are these: ip. In outline: as §2
In data set [13] the test system is Mus musculus. As to the kind of experiment: Righting reflex effect in mice was tested when the compound was administered intraperitoneally. It counts as functional. The conditions noted are these: ip. In outline: as §4
Data set [14] deals with Mus musculus. As to the kind of experiment: Righting reflex effect in mice was tested when the compound was administered perorally. It counts as functional. The conditions noted are these: po. A digest of the protocol:
as §3

For data set [15], the system named is Mus musculus. As to the kind of experiment: Hypomotility effect in mice was tested when the compound was administered intraperitoneally. The class given is functional. The conditions noted are these: ip. A digest of the protocol:
as §4

For data set [16], the system named is Mus musculus. As to the kind of experiment: Hypomotility effect in mice was tested when the compound was administered perorally. It counts as functional. The conditions noted are these: po. A digest of the protocol:
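Modified Irwin behavioral observation in male Royal Hart mice (20–25 g), observed for 2 h after dosing. ED50 (mg/kg) estimated by probit analysis per Miller and Tainter. At least 20 animals per drug.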

The subject of data set [17] is Mus musculus. Kind of data set: Prehensile effect in mice was tested when the compound was administered intraperitoneally. The class given is functional. The conditions noted are these: ip. A digest of the protocol:
as §4

The subject of data set [18] is Mus musculus. Kind of data set: Prehensile effect in mice was tested when the compound was administered perorally. The conditions noted are these: po. It counts as functional. A digest of the protocol:
as §5

Data set [19] in a line: Acute toxicity in mice after 2 hours when administered intraperitoneally. The class given is organism-based. The conditions noted are these: mouse, in vivo, ip. In outline:
(§6)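 Male Royal Hart mice (20–25 g) dosed intraperitoneally or orally; deaths scored at 2 h and 72 h. LD50 (mg/kg) estimated by probit analysis (Miller–Tainter), with at least 20 animals per drug.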

The nature of data set [20]: Acute toxicity in mice after 2 hours when administered perorally. It counts as organism-based. The conditions noted are these: mouse, in vivo, po. A digest of the protocol: as §6
A short description of data set [21]: Acute toxicity in mice after 72 hours when administered intraperitoneally. It counts as organism-based. The conditions noted are these: mouse, in vivo, ip. A digest of the protocol: as §6
Data set [22] in a line: Acute toxicity in mice after 72 hours when administered perorally. The conditions noted are these: mouse, in vivo, po. The class given is organism-based. A digest of the protocol: as §6
Data set [23] concerns Rattus norvegicus. Kind of data set: Hypomotility effect in rats was tested when the compound was administered perorally. It counts as functional. The conditions noted are these: po. A digest of the protocol:
(§7)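 Modified Irwin behavioural observation in male Wistar rats (130–160 g). ED50 (mg/kg) obtained by probit analysis; minimum 20 animals per drug.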

In data set [24] the test system is Rattus norvegicus. As to the kind of experiment: Ataxia effect in rats was tested when the compound was administered perorally. It counts as functional. The conditions noted are these: po. A digest of the protocol: as §7
Data set [25] relates to Rattus norvegicus. Kind of data set: Righting reflex effect in rats was tested when the compound was administered perorally. It counts as functional. The conditions noted are these: po. A digest of the protocol:
as §7

Data set [26] in a line: Acute toxicity in rats after 2 hours when administered perorally. The class given is organism-based. The conditions noted are these: rat, in vivo, po. In outline: (§8)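 Male Wistar rats (130–160 g) dosed orally; lethality read at 2 h and 72 h. LD50 (mg/kg) derived by probit analysis (Miller–Tainter), using a minimum of 20 animals per drug.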
The test system of data set [27] is Mus musculus. As to the kind of experiment: Compound was tested for tonic convulsions when administered perorally. The conditions noted are these: po. It counts as functional. A digest of the protocol: as §2
Data set [28] can be described thus: Acute toxicity in rats after 72 hours when administered perorally. It counts as organism-based. The conditions noted are these: rat, in vivo, po. In outline:
as §8

A word on the ED50: it is the dose that gives a 50% effect, or the effect in half of the subjects. In the case of `CC1(C)OC(C)(C)c2c1nnc(-c1cccc(C(F)(F)F)c1)[n+]2[O-]`, in the data set on Mus musculus [1], it took a dose of 66.7 mg/kg to reach the 50% effect level (ED50).

Turning to `CC1(C)C/C(=N\Nc2ccccc2[N+](=O)[O-])C(C)(C)O1`, the ED50 with Mus musculus [1] amounted to 1000 mg/kg.

In turn, `Cc1ccc(-c2nnc3c([n+]2[O-])C(C)(C)OC3(C)C)cc1C` registered an ED50 in the data set on Mus musculus [1] of 133 mg/kg.

As to `CCOC(=O)c1nnc(-c2ccccn2)nc1O`, the 50% effective dose (ED50) result with Mus musculus [2] is “Toxic”.

`CC1(C)OC(C)(C)c2nc(-c3cnccn3)nnc21` registered a median effective dose (ED50) in the data set with Mus musculus [1] of 100 mg/kg.

`CC1(C)Cc2nnc(-c3ccccc3)[n+]([O-])c2C(C)(C)O1` registered an ED50 with Mus musculus [1] of 122 mg/kg.

As usually defined, the LD50 is the dose at which mortality reaches 50%. A low value points to greater toxicity. With `Cc1ccccc1-n1c(C)nc2ccccc2c1=O` [METHAQUALONE], the median effective dose (ED50) was determined as 25 mg/kg with Mus musculus [3]; 45 mg/kg in the data set with Mus musculus [4]; 23 mg/kg with Mus musculus [5]; 29 mg/kg in the data set with Mus musculus [6]; 19 mg/kg in the data set with Mus musculus [7]; 25 mg/kg in the data set with Mus musculus [8]. For the same compound, the 50% effective dose (ED50) with Mus musculus [9] was found to be 36 mg/kg; in the data set on Mus musculus [10], 31 mg/kg; in the data set with Mus musculus [11], 20 mg/kg; in the data set with Mus musculus [1] it was 20 mg/kg; in the data set with Mus musculus [12], 25 mg/kg; in the data set with Mus musculus [13], 34 mg/kg. For the same compound, the ED50 in the data set with Mus musculus [14] was determined as 23 mg/kg; in the data set with Mus musculus [15], 34 mg/kg; with Mus musculus [16] it was 25 mg/kg; in the data set on Mus musculus [17] it was 37 mg/kg; in the data set on Mus musculus [18] it was 30 mg/kg; in the data set with Rattus norvegicus [23] it was 44 mg/kg. Besides, the figures for the ED50 in the data set on Rattus norvegicus [24], with Rattus norvegicus [25] and in the data set on Mus musculus [27] were 23 mg/kg, 52 mg/kg and 39 mg/kg, respectively. Further, the LD50 at 2 h in [19] was 565 mg/kg; in data set [20], above 400 mg/kg; in data set [26], above 800 mg/kg. The LD50 at 72 h was 470 mg/kg in [21], above 400 mg/kg in [22] and 185 mg/kg in data set [28].

Compound `CC1(C)OC(C)(C)c2nc(-c3cccnc3)nnc21` gave a median effective dose (ED50) in the data set on Mus musculus [1] of 28.1 mg/kg.

Regarding `CC1(C)OC(C)(C)c2c1ncc(-c1ccccc1)[n+]2[O-].Cl`, the 50% effective dose (ED50) in the data set on Mus musculus [1] came to 1000 mg/kg.

For `CC1(C)OC(C)(C)c2nnc(-c3ccccc3)cc21.Cl`, in the data set on Mus musculus [1], the 50% effect level (ED50) was put at a dose of 112 mg/kg.

Regarding `CC1(C)CSCC(C)(C)c2nc(-c3ccccc3)nnc21`, the ED50 in the data set with Mus musculus [1] stood at 31.3 mg/kg.

With `CC1(C)OC(C)(C)c2c1nnc(-c1cccc(F)c1)[n+]2[O-]`, the median effective dose (ED50) in the data set with Mus musculus [1] is 74.9 mg/kg.

Consider `Cc1nnc(-c2ccccn2)nc1C`, for which the ED50 result with Mus musculus [2] is “Toxic”.

The compound `CC1(C)OC(C)(C)c2nc(Cc3ccccc3)nnc21` yielded a median effective dose (ED50) in the data set with Mus musculus [1] of 25 mg/kg.

On to `CC1(C)OC(C)(C)C(N=N)=C1O`, for which the ED50 in the data set on Mus musculus [1] came out at 133 mg/kg.

`CC1(C)OC2(CCCCC2)c2c1nnc(-c1ccccc1)[n+]2[O-]` registered an ED50 in the data set with Mus musculus [1] of 183 mg/kg.

As to `CC1(C)OC(C)(C)c2nc(-c3ccc4ccccc4n3)nnc21`, in the data set with Mus musculus [1], the 50% effective dose (ED50) was 168 mg/kg.

`CC1(C)Cc2nnc(-c3cccc([N+](=O)[O-])c3)[n+]([O-])c2C(C)(C)O1`: in the data set on Mus musculus [1], the ED50 stood at 500 mg/kg.

Compound `CC1(C)OC(C)(C)c2nc(-c3cccc([N+](=O)[O-])c3)nnc21` gave an ED50 in the data set with Mus musculus [1] of 68.8 mg/kg.
